From ChEMBL document CHEMBL3352128, “Design, synthesis and biological evaluation of thienopyridinones as Chk1 inhibitors” (Bioorg Med Chem, 2014)
Calls of active or inactive are those of the source. The rule behind the calls is not given here.

What was measured:
[1] = species on record: Homo sapiens; experiment: Selectivity index, ratio of IC50 for CDK2/cyclinA (unknown origin) to IC50 for Chk1 (unknown origin)
[2] = species on record: Homo sapiens; experiment: Selectivity index, ratio of IC50 for PKC (unknown origin) to IC50 for Chk1 (unknown origin)
[3] = biological target: Protein kinase C (PKC); experiment: Inhibition of PKC (unknown origin) by Z'-LYTETM kinase assay; design: species or system Homo sapiens
[4] = biological target: T1, Aurora kinase A (Homo sapiens, UniProt O14965); experiment: Inhibition of Aurora A (unknown origin) expressed in Escherichia coli by ZLYTETM assay
T1 sequence (O14965 whole entry): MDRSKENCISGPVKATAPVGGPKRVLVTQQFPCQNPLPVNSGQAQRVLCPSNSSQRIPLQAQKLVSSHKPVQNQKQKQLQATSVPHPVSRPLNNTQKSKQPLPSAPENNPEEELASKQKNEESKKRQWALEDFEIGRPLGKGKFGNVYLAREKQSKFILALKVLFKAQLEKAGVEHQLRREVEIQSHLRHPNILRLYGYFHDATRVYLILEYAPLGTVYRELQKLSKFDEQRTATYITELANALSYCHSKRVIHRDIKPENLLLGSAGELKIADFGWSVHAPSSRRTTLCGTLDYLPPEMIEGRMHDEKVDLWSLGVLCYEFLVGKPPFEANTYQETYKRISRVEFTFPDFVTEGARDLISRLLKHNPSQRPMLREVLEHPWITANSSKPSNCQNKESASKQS
How it was run: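 Z'-LYTE kinase assay. Aurora A was recombinant protein expressed in E. coli. Compounds were first tested at 1 µg/mL final. Those giving more than 40% inhibition were taken further, with IC50 reported.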

[5] = species on record: Homo sapiens; experiment: Selectivity index, ratio of IC50 for Aurora A (unknown origin) to IC50 for Chk1 (unknown origin)
[6] = biological target: CDK2/Cyclin A2 (Homo sapiens, UniProt P24941); experiment: Inhibition of CDK2/cyclin A (unknown origin) by HTRF kinase assay; type: protein-complex assay
How it was run: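 CDK2/cyclin A was purchased enzyme, tested with an HTRF kinase assay kit. Compounds were first screened at 1 µg/mL final, and those giving more than 40% inhibition were taken forward to IC50.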

[7] = biological target: T2, Serine/threonine-protein kinase Chk1 (Homo sapiens, UniProt O14757); experiment: Inhibition of Chk1 (unknown origin) by luminescent ADP-Glo assay
T2 sequence (O14757 whole entry): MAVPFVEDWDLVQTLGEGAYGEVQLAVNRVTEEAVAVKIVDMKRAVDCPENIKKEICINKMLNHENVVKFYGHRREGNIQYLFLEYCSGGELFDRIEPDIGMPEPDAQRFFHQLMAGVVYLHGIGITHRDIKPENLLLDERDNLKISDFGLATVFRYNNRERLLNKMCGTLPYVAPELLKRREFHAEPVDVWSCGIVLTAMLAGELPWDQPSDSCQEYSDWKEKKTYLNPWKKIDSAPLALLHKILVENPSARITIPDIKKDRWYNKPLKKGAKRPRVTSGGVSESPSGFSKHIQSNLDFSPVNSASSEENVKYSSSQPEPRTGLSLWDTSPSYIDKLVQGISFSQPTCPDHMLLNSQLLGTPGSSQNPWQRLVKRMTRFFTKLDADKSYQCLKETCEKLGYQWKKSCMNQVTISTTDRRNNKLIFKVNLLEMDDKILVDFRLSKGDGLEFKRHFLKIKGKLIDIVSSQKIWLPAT

[8] = tested on: RPMI8266; experiment: Cytotoxicity against human […] cells at 100 nM after 72 hrs by MTS assay; type: functional, cell-based
How it was run: (§1)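 RPMI 8226 myeloma cells were seeded at 5 × 10³ cells per well in 100 µL. They were treated with Chk1 inhibitor at 100 nM, with melphalan (1, 3 and 10 µM), or with both, for 72 h. MTS was then added at 0.5 mg/mL final for 2–4 h to read growth.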

[9] = tested on: RPMI8266; experiment: Potentiation of melphalan-induced cytotoxicity against human […] cells at 100 nM after 72 hrs by MTS assay; type: functional, cell-based; how it was run: as §1

| Structure (SMILES) | Ratio IC50 [1] | Ratio IC50 [2] | IC50 [3] [nM] | IC50 [4] [nM] | Ratio IC50 [5] | IC50 [6] [nM] | IC50 [7] [nM] | further results |
| --- | --- | --- | --- | --- | --- | --- | --- | --- |
| O=c1[nH]c2sccc2c(NC2CCCNC2)c1-c1nc2ccccc2[nH]1 (stereo not given) | > 20 | > 20 | 695.85 | 791 | > 20 | 849 | 15.6 |  |
| O=c1[nH]c2ccsc2c(NC2CCNC2)c1-c1nc2ccccc2[nH]1 (stereo not given) |  |  |  |  |  |  | 24.7 |  |
| O=c1[nH]c2sc(Cl)cc2c(NC2CCCNC2)c1-c1nc2ccccc2[nH]1 (stereo not given) | > 20 | > 20 | 168.89 | 1050 | > 20 | 334 | 4.05 | Activity [8]: inactive; Activity [9]: Active |
| CNCCNc1c(-c2nc3ccccc3[nH]2)c(=O)[nH]c2sccc12 |  |  |  |  |  |  | > 10000 |  |
| O=c1[nH]c2sc(Br)cc2c(NC2CCCNC2)c1-c1nc2ccccc2[nH]1 (stereo not given) | > 20 | > 20 | 392.71 | 1590 | > 20 | 246 | 4.83 |  |
| O=c1[nH]c2sccc2c(NCC2CCNCC2)c1-c1nc2ccccc2[nH]1 |  |  |  |  |  |  | 116 |  |
| Cc1cc2c(NC3CCCNC3)c(-c3nc4ccccc4[nH]3)c(=O)[nH]c2s1 (stereo not given) |  |  |  |  |  |  | 9.84 |  |
| O=c1[nH]c2sccc2c(NCCO)c1-c1nc2ccccc2[nH]1 |  |  |  |  |  |  | > 10000 |  |
| O=c1[nH]c2ccsc2c(NC2CCCNC2)c1-c1nc2ccccc2[nH]1 (stereo not given) | > 20 | > 20 | 814.06 | 202 | > 20 | 256 | 7.54 |  |
| O=c1[nH]c2sccc2c(N[C@H]2CCCNC2)c1-c1nc2ccccc2[nH]1 | > 20 | > 20 | 522.51 | 495 | > 20 | 852 | 5.22 |  |
| O=c1[nH]c2sccc2c(NC2CN3CCC2CC3)c1-c1nc2ccccc2[nH]1 (stereo not given) | 100 | 100 | 1001.81 | > 10000 | > 20 | 1630 | 14 |  |
| COC(=O)CCNc1c(-c2nc3ccccc3[nH]2)c(=O)[nH]c2sccc12 |  |  |  |  |  |  | > 10000 |  |
| NCCNc1c(-c2nc3ccccc3[nH]2)c(=O)[nH]c2sccc12 |  |  |  |  |  |  | > 10000 |  |
| COc1ccc2[nH]c(-c3c(N[C@H]4CCCNC4)c4cc(Cl)sc4[nH]c3=O)nc2c1 | > 20 | > 20 | 204.48 | 328 | > 20 | 393 | 2.33 | Activity [8]: inactive; Activity [9]: Active |
| O=c1[nH]c2sccc2c(NC2CCNC2)c1-c1nc2ccccc2[nH]1 (stereo not given) |  |  |  |  |  |  | 47.5 |  |
| NC(=O)Nc1cc(-c2cccc(F)c2)sc1C(=O)N[C@H]1CCCNC1 |  |  |  |  |  |  |  | Activity [8]: inactive; Activity [9]: Active |
| COc1ccc2[nH]c(-c3c(NC4CN5CCC4CC5)c4cc(Cl)sc4[nH]c3=O)nc2c1 (stereo not given) | 100 | 100 | 8186.03 | 1400 | > 20 | 4300 | 5.36 |  |
| Cc1cc2c(NC3CCNC3)c(-c3nc4ccccc4[nH]3)c(=O)[nH]c2s1 (stereo not given) |  |  |  |  |  |  | 23.2 |  |
| O=c1[nH]c2sccc2c(N2CCOCC2)c1-c1nc2ccccc2[nH]1 |  |  |  |  |  |  | > 10000 |  |
| O=c1[nH]c2sccc2c(NC2CCCCC2)c1-c1nc2ccccc2[nH]1 |  |  |  |  |  |  | > 10000 |  |
| O=c1[nH]c2sccc2c(NCCN2CCOCC2)c1-c1nc2ccccc2[nH]1 |  |  |  |  |  |  | > 10000 |  |
| O=c1[nH]c2sc(Cl)cc2c(N[C@H]2CCCNC2)c1-c1nc2ccccc2[nH]1 |  |  |  |  |  |  | 3.53 |  |
| O=c1[nH]c2sccc2c(N2CCC(CO)CC2)c1-c1nc2ccccc2[nH]1 |  |  |  |  |  |  | > 10000 |  |
| O=c1[nH]c2sccc2c(NC2CCNCC2)c1-c1nc2ccccc2[nH]1 |  |  |  |  |  |  | 9.94 |  |
| O=c1[nH]c2sc(Cl)cc2c(NC2CCNC2)c1-c1nc2ccccc2[nH]1 (stereo not given) |  |  |  |  |  |  | 41 |  |
| O=c1[nH]c2sc(Cl)cc2c(NC2CN3CCC2CC3)c1-c1nc2ccccc2[nH]1 (stereo not given) | 100 | 100 | 2018.88 | > 10000 | > 20 | 3190 | 6.23 | Activity [8]: inactive; Activity [9]: Active |
| CN(C)CCNc1c(-c2nc3ccccc3[nH]2)c(=O)[nH]c2sccc12 |  |  |  |  |  |  | 178 |  |
| O=c1[nH]c2sccc2c(N2CCCCC2)c1-c1nc2ccccc2[nH]1 |  |  |  |  |  |  | > 10000 |  |
| O=c1[nH]c2sc(Br)cc2c(NC2CCNC2)c1-c1nc2ccccc2[nH]1 (stereo not given) |  |  |  |  |  |  | 15.3 |  |
